For one series, the system named is Trichomonas vaginalis. Nature of the series: Antitrichomonas activity against Trichomonas vaginalis TVR87 after 48 hrs by trypan blue staining. In kind it is functional, organism-based. The conditions noted are these: TVR87, 48 h. The essentials: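 T. vaginalis TVR87 trophozoites grown in TM 161 medium with 10% heat-inactivated horse serum, used one day after subculture in log phase. Assay at 5 × 10³ trophozoites/mL, triplicate cultures, incubated anaerobically at 37 °C for 48 h with a range of compound concentrations from DMSO stocks. DMSO 0.1% final served as negative control. Viable cells counted by trypan blue.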

Series [1] in a line: Specificity index, ratio of IC50 for human THP1 cells to IC50 for Trichomonas vaginalis TVR87. Details: species or system THP-1. The essentials: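 Specificity index = IC50 against THP1 cells (72 h, propidium iodide flow cytometry) divided by IC50 against T. vaginalis (48 h, trypan blue).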
The subject of another series is THP-1. Nature of the series: Cytotoxicity against human THP1 cells after 72 hrs by propidium iodide-based flow cytometry. Type of series: cell-based. The conditions noted are these: THP-1, 72 h. The essentials: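 THP1 monocytes kept in RPMI with 10% foetal calf serum, 25 mM HEPES, 25 mM NaHCO₃ and 1% L-glutamine/penicillin-streptomycin at 37 °C, 6% CO₂. Cells at 10⁵ cells/mL exposed for 72 h to various concentrations from DMSO stocks. Drug-free and 0.5% DMSO final controls run alongside. Living cells counted by propidium iodide flow cytometry.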
A general note: In flow cytometry, cells or beads pass a laser one at a time.

The subject of series [2] is Salmonella typhimurium. Nature of the series: Induction of mutagenicity in Salmonella Typhimurium YG1042 assessed as number of revertant per ug after 48 hrs. The settings on record: salmonella enterica subsp. enterica serovar typhimurium. In kind it is toxicity, organism-based. The essentials: (§1)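 YG1042, a TA100 derivative, grown overnight in Nutrient Broth No. 2 with ampicillin and kanamycin. Bacteria preincubated 60 min at 37 °C with shaking with compound in DMSO and 0.1 mL PBS (0.15 M, pH 7.4). Top agar containing histidine/biotin added, then plated on Vogel-Bonner agar. Revertants counted after 48 h. Four doses in triplicate plates; solvent control in quadruplicate. Mutagenic power given as revertants per amount of compound.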

The subject of series [3] is Salmonella typhimurium. Nature of the series: Induction of mutagenicity in Salmonella Typhimurium TA100 assessed as number of revertant per ug after 48 hrs. Type of series: toxicity, organism-based. The settings on record: salmonella enterica subsp. enterica serovar typhimurium. The essentials:
(§2)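 TA100 grown overnight in Nutrient Broth No. 2 with ampicillin. Bacteria preincubated 60 min at 37 °C with shaking with compound in DMSO and 0.1 mL PBS (0.15 M, pH 7.4). Top agar containing histidine/biotin added, then plated on Vogel-Bonner agar. Revertants counted after 48 h. Four consecutive doses in triplicate plates; solvent control in quadruplicate. Mutagenic power given as revertants per amount of compound.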

Series [4] has as its system Salmonella typhimurium. Nature of the series: Induction of mutagenicity in Salmonella Typhimurium YG1042 assessed as number of revertant per nmol after 48 hrs. In kind it is toxicity, organism-based. The conditions noted are these: salmonella enterica subsp. enterica serovar typhimurium. The essentials: as §1
Series [5] deals with Salmonella typhimurium. Nature of the series: Induction of mutagenicity in Salmonella Typhimurium TA100 assessed as number of revertant per nmol after 48 hrs. In kind it is toxicity, organism-based. The conditions noted are these: salmonella enterica subsp. enterica serovar typhimurium. The essentials: as §2
Series [6] has as its system Salmonella typhimurium. Nature of the series: Induction of mutagenicity in Salmonella Typhimurium TA100 assessed as number of revertant per nmol after 48 hrs relative to metranidazole. The conditions noted are these: salmonella enterica subsp. enterica serovar typhimurium. In kind it is toxicity, organism-based.
Series [7] has as its system Salmonella typhimurium. Nature of the series: Induction of mutagenicity in Salmonella Typhimurium YG1042 assessed as number of revertant per nmol after 48 hrs relative to metranidazole. In kind it is toxicity, organism-based. The conditions noted are these: salmonella enterica subsp. enterica serovar typhimurium.
Series [8] deals with Salmonella typhimurium. Nature of the series: Ratio of number of revertant per nmol of drug for Salmonella Typhimurium YG1042 to number of revertant per nmol of drug for Salmonella Typhimurium TA100. Type of series: toxicity, organism-based. The settings on record: salmonella enterica subsp. enterica serovar typhimurium.

One may read the IC50 as the concentration that inhibits the measured activity by half. As to `Cn1cnc(CS(=O)(=O)c2ccc(F)cc2)c1[N+](=O)[O-]`, the IC50 is 0.334 µM with Trichomonas vaginalis and greater than 835 µM with THP-1. Besides, the “Ratio IC50” value in [1] is reported as greater than 2500. Moreover, the Activity in the series on Salmonella typhimurium [2] came out at 157.34; in the series on Salmonella typhimurium [3], 35.17; in the series on Salmonella typhimurium [4], 47.09; in the series on Salmonella typhimurium [5], 10.53; with Salmonella typhimurium [6] it was 1.26; in the series on Salmonella typhimurium [7], 0.56. Further, in the series on Salmonella typhimurium [8], the Ratio is 4.5.
For the compound `Cc1ncc([N+](=O)[O-])n1CC(C)O` (stereo not given) [SECNIDAZOLE], the IC50 with Trichomonas vaginalis is 0.81 µM; in the series with THP-1, greater than 1350 µM. Moreover, in series [1], the “Ratio IC50” value is greater than 1666. In addition, the Activity was 128.44 with Salmonella typhimurium [2]; 25.74 in the series with Salmonella typhimurium [3]; 23.78 with Salmonella typhimurium [4]; 4.77 in the series on Salmonella typhimurium [5]; 0.57 in the series on Salmonella typhimurium [6]; 0.28 with Salmonella typhimurium [7]. For the same compound, the Ratio with Salmonella typhimurium [8] was 5.
Regarding `Cc1ncc([N+](=O)[O-])n1C` [DIMETRIDAZOLE], the IC50 was 0.708 µM in the series with Trichomonas vaginalis and greater than 1770 µM in the series with THP-1. In series [1], the “Ratio IC50” value was greater than 2501. Moreover, the Activity with Salmonella typhimurium [2] is reported as 1578.04; with Salmonella typhimurium [3], 153.8; with Salmonella typhimurium [4] it was 222.71; with Salmonella typhimurium [5] it was 21.71; in the series on Salmonella typhimurium [6], 2.6; in the series on Salmonella typhimurium [7], 2.64. Further, the Ratio with Salmonella typhimurium [8] is on record as 10.3.
With `Cn1cnc(CS(=O)(=O)c2ccccc2)c1[N+](=O)[O-]`, the IC50 in the series with Trichomonas vaginalis was 0.199 µM; with THP-1, greater than 888 µM. Further, the “Ratio IC50” value in series [1] is on record as greater than 4460. For the same compound, the Activity worked out at 176.64 with Salmonella typhimurium [2]; 50.91 in the series with Salmonella typhimurium [3]; 49.69 in the series with Salmonella typhimurium [4]; 14.32 with Salmonella typhimurium [5]; 1.71 in the series with Salmonella typhimurium [6]; 0.59 in the series on Salmonella typhimurium [7]. Besides, the Ratio in the series with Salmonella typhimurium [8] is listed as 3.5.
As for `Cc1nc(CS(=O)(=O)c2ccc(Br)cc2)c([N+](=O)[O-])n1C`, the values for the IC50 in the series on Trichomonas vaginalis and with THP-1 were 0.66 µM and 326 µM, respectively. The “Ratio IC50” value in [1] was 493. The Activity stood at 32.91 in the series with Salmonella typhimurium [2]; 17.61 with Salmonella typhimurium [3]; 12.32 with Salmonella typhimurium [4]; 6.59 in the series on Salmonella typhimurium [5]; 0.79 in the series with Salmonella typhimurium [6]; 0.15 in the series with Salmonella typhimurium [7]. The Ratio with Salmonella typhimurium [8] is 1.9.
As to `Cc1nc(CS(=O)(=O)c2ccc(Cl)cc2)c([N+](=O)[O-])n1CCO`, the IC50 was determined as 0.044 µM with Trichomonas vaginalis and 578 µM in the series on THP-1. In addition, the “Ratio IC50” value in series [1] amounted to 13136. Moreover, the Activity in the series with Salmonella typhimurium [2] is 14.73; in the series on Salmonella typhimurium [3] it was 6.22; in the series on Salmonella typhimurium [4] it was 5.3; with Salmonella typhimurium [5], 2.24; with Salmonella typhimurium [6], 0.27; with Salmonella typhimurium [7] it was 0.06. Moreover, the Ratio with Salmonella typhimurium [8] came to 2.4.

Source of the values: ChEMBL document CHEMBL1153877, “Lowering of 5-nitroimidazole's mutagenicity: towards optimal antiparasitic pharmacophore” (Eur J Med Chem, 2009).
